CSN inh: blocks human CSN-mediated cullin deneddylation | inhibition, % at 12.5 µM | Q92905 | 0.38% of 360,000 active | Purified CSN, SCF-Nedd8-OG deneddylation, fluorescence polarization;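 active = pattern-corrected inhibition above about 35%, with an unprinted fluorescence ratio check between 0.5 and 1.5, limit read from the data, passing the limit was not always enough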
Target sequence (Q92905 whole entry, looked up, one chain of several): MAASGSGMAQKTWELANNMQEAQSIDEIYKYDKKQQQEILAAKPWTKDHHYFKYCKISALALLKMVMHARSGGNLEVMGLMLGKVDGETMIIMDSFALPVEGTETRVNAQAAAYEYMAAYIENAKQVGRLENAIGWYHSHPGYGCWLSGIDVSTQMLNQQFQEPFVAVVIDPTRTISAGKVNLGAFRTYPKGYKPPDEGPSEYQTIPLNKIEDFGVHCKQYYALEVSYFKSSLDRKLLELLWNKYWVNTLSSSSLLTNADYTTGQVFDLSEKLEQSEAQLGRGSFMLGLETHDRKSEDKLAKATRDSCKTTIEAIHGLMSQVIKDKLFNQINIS
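assay system = purified human Csn5 enzyme expressed in HEK293T cells | amount = 0.24 nM enzyme | buffer or medium = Tris/NaCl/DTT buffer, pH 7.5 | reagent = 10 nM SCFSkp2-Nedd8OG | compound = one concentration, 12.5 µM, 0.25% DMSO | times = 90 min reaction at room temperature | signal = FP | read-out basis = % inhibition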
Myeloid diff MLP: promotes myeloid progenitor differentiation | ER-HoxA9 myeloid progenitors, lysozyme-GFP differentiation, flow cytometry | calls only at 10 µM | 1% of 360,000 active;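 active = normalized GFP-positive differentiation at or above the plate's own cutoff, the solvent-only control mean plus 3 SD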;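 note: cells exposed to compound for four days before flow analysis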
Rpn11 inh: Rpn11 (human) deubiquitinase inhibition. AID 588493. human 26S proteasome, Ub4-pepOG fluorescence polarization; 20S core pre-blocked with epoxomicin. inhibition, % at 20 µM. 0.59% of 360,000 active. O00487;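 active = inhibition at 20 µM, scaled to each plate's controls, above about 33%, limit read from the data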
Target sequence (O00487 whole entry, looked up): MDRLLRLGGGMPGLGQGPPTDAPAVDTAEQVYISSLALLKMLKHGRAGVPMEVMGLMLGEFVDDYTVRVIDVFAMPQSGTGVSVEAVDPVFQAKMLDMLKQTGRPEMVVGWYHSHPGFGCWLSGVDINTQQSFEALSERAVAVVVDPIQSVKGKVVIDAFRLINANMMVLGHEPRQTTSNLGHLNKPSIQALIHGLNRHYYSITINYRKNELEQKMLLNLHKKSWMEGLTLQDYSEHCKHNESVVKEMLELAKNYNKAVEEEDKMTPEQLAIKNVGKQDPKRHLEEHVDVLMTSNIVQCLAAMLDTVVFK
HNF4A DNA FP: change in binding of human HNF4 alpha to DNA | AID 1224865 | 0.3% of 360,000 active | HNF4a-FITC DNA binding, fluorescence polarization, 1 h | activity change, % at 10 µM; in the data active = activity change above about 30%, passing the limit was not always enough
TPT1 inh: inhibitors of Candida albicans tRNA 2'-phosphotransferase TPT1. recombinant caTPT1, FP RNA substrate dephosphorylation. inhibition, % at 5 µM. 0.81% of 300,000 active. AID 1962;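 active = inhibition above the mean of all tested compounds plus 3 SD, set per screening campaign, cut at about 24% in these data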
Each line names hits and unclear results; the compound was inactive in the other large screens. The list is not random: actives were taken first. Their share in the collection is about 2.3%.

COc1cccc2sc(=NC(=O)CS(=O)(=O)c3ccc(F)cc3)n(C)c12	none
CC1CCN(C2=NC(=O)/C(=C/c3ccccc3F)S2)CC1	none
CC(=O)Nc1cccc(-c2ccnc3c2CC(C)(C(=O)NCCC(F)(F)F)O3)c1 (stereo unspecified)	Myeloid diff MLP active (no result: TPT1 inh)
Cc1ccc(C(=O)/C=C/c2ccc(Br)cc2)o1	Myeloid diff MLP active
O=C(/C=C/[C@H]1O[C@@H](n2ccc(=O)[nH]c2=O)[C@H](O)[C@@H]1O)NCCCc1ccccc1	none (no result: TPT1 inh)
C[C@@H]1CN([C@H](C)CO)C(=O)CCCn2nncc2CO[C@@H]1CN(C)S(=O)(=O)c1ccc2ccccc2c1	none (no result: TPT1 inh)
C#CCOCCOCCOCCNc1nc(N2CCN(C(=O)CCCCCCCCCCNC(=O)Cn3cc(CCCCCN)nn3)CC2)nc(N2CCN(C(=O)CCCCCCCCCCNC(=O)[C@H](CO)n3cc(CCCCCN)nn3)CC2)n1	HNF4A DNA FP 37.9
c1cnc2nc3c4ccccc4c4ccccc4c3nc2c1	Myeloid diff MLP active (no result: TPT1 inh)
CCNC(=O)CN(C1CCCCC1)S(=O)(=O)c1ccc(F)cc1	HNF4A DNA FP 37 (not shown: Rpn11 inh)
Cc1ccc(CN(CC(=O)NCc2ccc3c(c2)OCO3)C(=O)c2csnn2)cc1	Myeloid diff MLP active
CCOC(=O)c1ccc(S(=O)(=O)N2CCC(C(=O)O)CC2)cc1	Myeloid diff MLP active
O=[N+]([O-])c1cccn2cc(-c3ccc(Br)cc3)nc12	Myeloid diff MLP active
O=[N+]([O-])c1cc(C2Nc3cccc4cccc(c34)N2)ccc1Cl	Myeloid diff MLP active
CC#CC[N+](C)(C)CCCCCCCC	none
CCc1nc2ccc(C(=O)Nc3cc(-c4ccccc4)ccc3OC)cn2c1N(CCN(C)C)CC1CC1	Myeloid diff MLP inconclusive (no result: TPT1 inh)
CCCCn1c(N)c(N(CCC(C)C)C(=O)c2ccc(C)c(S(=O)(=O)N3CCOCC3)c2)c(=O)[nH]c1=O	none
Cc1ccccc1C1NC(=S)NC2=C1C(=O)CCC2 (stereo unspecified)	none
COc1ccc2cc3cc(C(=O)N4CCCCC4C)oc3nc2c1 (stereo unspecified)	Myeloid diff MLP active
Cc1cc(=O)oc2cc(OCC(=O)N/N=C/c3ccccc3O)ccc12	CSN inh 105.9
Cc1cccc(C)c1NC(=O)C(CCc1ccccc1)N1CCC(c2ccccc2)CC1 (stereo unspecified)	none (no result: Rpn11 inh, TPT1 inh)
COc1ccc(CNC(=O)CCC(=O)c2ccc(F)cc2)cc1OC	CSN inh 66.2 (no result: TPT1 inh)
Cc1sc2ncnc(N3CCN(CCOc4ccc(Cl)cc4)CC3)c2c1C	Myeloid diff MLP active
COC1=CC(=O)OC(c2ccccc2C(F)(F)F)C1 (stereo unspecified)	none (no result: Rpn11 inh, TPT1 inh)
CCCC(=O)N1CCC1(C)C(=O)Nc1ccc2scnc2c1 (stereo unspecified)	none (no result: TPT1 inh)
Fc1ccc(Cc2nnc(-c3cccs3)o2)cc1	none
CC(=O)NS(=O)(=O)c1ccc(NC(=S)NC(=O)c2ccco2)cc1	CSN inh 93
C=C1C(=O)[C@]23C[C@H]1CC[C@H]2[C@]1(C)[C@@H](O)CC[C@@](C)(C(=O)O)[C@H]1C[C@@H]3O	Myeloid diff MLP active (no result: TPT1 inh)
Fc1cccc(CCN2CCNC[C@@H]2Cc2ccccc2)c1	CSN inh 38
Cc1cccc(C(=O)NC(=S)Nc2ccccc2C(F)(F)F)c1	none
CCCCNC(=O)C1(C)CCN1C(=O)c1oc2ccccc2c1C (stereo unspecified)	none (no result: TPT1 inh)
CCCCC/C=C\C/C=C\C/C=C\CCCCC(=O)O	Myeloid diff MLP active
Cn1c(=O)oc2cc(S(=O)(=O)N3CCCCC3)ccc21	none
CC1=CC2=NC(=O)/C(=C\c3cccn3CCOc3ccccc3C)C(=N)N2O1	none
CCc1ccc(C(=O)CSc2nc(N)cc(=O)[nH]2)cc1	HNF4A DNA FP 49
NC(=O)C[C@H](NC(=O)c1ccc(Cl)cc1)C(=O)OCc1ccccc1	none (no result: TPT1 inh)
CCOC(=O)c1c(NC(=O)COC(=O)Cn2c(C)nc3ccccc32)sc2c1CCCC2	CSN inh 43.0
COc1ccc(Cn2cc3c(-c4ccc(F)cc4)nnc-3c3cc(OC)c(OC)cc32)cc1	Myeloid diff MLP active
CC(C)OC(=O)/C(C#N)=C/c1ccc(-c2ccc(SC(F)F)cc2)o1	Rpn11 inh 57
Cc1ccc(C)c(-c2nnc(NC(=O)CCS(=O)(=O)c3ccc(F)cc3)o2)c1	none
CC(/C=C1\SC(=S)N(NC(=O)c2ccccc2C)C1=O)=C\c1ccccc1	none
COc1ccc2cc3cc(C(=O)N4CCCCCC4)oc3nc2c1	none
CCCCn1c(N)c(S(=O)(=O)c2ccc(C)cc2)c2nc3ccccc3nc21	CSN inh 39.2
CCN(CC)C(=O)Cn1cc(S(=O)(=O)CC(=O)NC2CCCCC2)c2ccccc21	none
Oc1ccc(Oc2ccc(Oc3ccc(O)cc3)cc2)cc1	Myeloid diff MLP active
Cc1cccc(C)c1-n1nnnc1C(c1cc2ccccc2o1)N1CCN(C/C=C/c2ccccc2)CC1 (stereo unspecified)	none (no result: TPT1 inh)
C#CC(=O)CC1(CN(Cc2ccccc2)C(=O)OC(C)(C)C)CCCCC1	Rpn11 inh 40.5 (no result: TPT1 inh)
CC(C)c1nc2sc3c(SCC(=O)NCc4ccco4)ncnc3c2c2c1CCC2	CSN inh 46
Cc1ccc(C)c(C(=O)Cn2ncc(Cl)c(Cl)c2=O)c1	Myeloid diff MLP inconclusive
N#CC(C#N)=c1ccc2c(c1)NC1(CCCCC1)N=2	Myeloid diff MLP active
CC(=NNC(=S)N1CCN(c2ccccn2)CC1)c1ccccn1	Rpn11 inh 42 (no result: Myeloid diff MLP, TPT1 inh)
CCOc1ccc(CN(C)CC(=O)Nc2ccc([N+](=O)[O-])cc2Cl)cc1	Myeloid diff MLP active
CC1=C(C(=O)N2CCOCC2)CC(CC(=O)NC2CCCCC2)C(=O)N1Cc1ccccc1 (stereo unspecified)	none (no result: TPT1 inh)
Cn1c(C(=O)NCCN2CCN(c3ccccc3F)CC2)cc2c(=O)n(C)c3ccccc3c21	Myeloid diff MLP active
COc1ccc(C)cc1-n1nnnc1SCc1nc(N)nc(N(C)C)n1	none (no result: TPT1 inh)
CC(C)(C)OC(=O)N1CCN(Cc2ccc(F)c(B(O)O)c2)CC1	Myeloid diff MLP active (no result: TPT1 inh)

Compound activity from PubChem.
